Values joined by “and” are separate entries in the source; they are usually repeats but may differ in a detail not shown here. Identical values can stand only once. Like-named read-outs stand apart in the source and are kept apart here.
What was measured:
[1] = target: frog AHR1β A370S mutant (Xenopus laevis, UniProt Q4QY30, A370S); assay: Transactivation; assay type: cell-based
[2] = target: frog AHR1β S371T mutant (Xenopus laevis, UniProt Q4QY30, S371T); assay: Transactivation; assay type: cell-based
Method in brief: (§1)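 COS-7 cells in DMEM with 10% FBS (37°, 5% CO₂), 30,000/well, transfected 24 hours later in triplicate wells. Each well received 50 ng AHR construct, 50 ng X. laevis ARNT1, 20 ng pGudLuc6.1 (CYP1A1 enhancer, four XREs) and 3 ng pRL-TK, with empty vector to 300 ng. After 5 hours, graded TCDD was added (0.5% DMSO), and cells were lysed 18 hours later. EC50 came from regression of fractional firefly/Renilla response (vehicle-subtracted, max=1); n=3-4.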

[3] = target: X. laevis AHR1β (Xenopus laevis, UniProt Q4QY30); assay: Transactivation; assay type: cell-based
Method in brief: (§2)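 Same COS-7 co-transfection: AHR construct, X. laevis ARNT1, pGudLuc6.1 firefly reporter and pRL-TK control, total DNA 300 ng, triplicate wells. Graded FICZ (0.5% DMSO vehicle) was added 5 hours post-transfection. Cells were lysed 3 hours after dosing for dual luciferase. Firefly/Renilla ratio, minus vehicle, was normalized to each AHR's maximum. EC50 came from non-linear regression with background 0 and maximum 1; 3-4 replicates.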

[4] = target: T1, frog AHR1β A354S/N325S mutant (Xenopus laevis, UniProt Q4QY30, A354S/N325S); assay: Velocity sedimentation analysis of [3H]TCDD binding; conditions: 2 nM [3H]TCDD, 18 hr at 4° C, sucrose gradients
Method in brief: (§3)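 They were incubated 18 hr at 4 °C with 2 nM [3H]TCDD, then run on sucrose gradients in a vertical rotor. Peak-fraction dpm minus unprogrammed-lysate dpm gave specific binding, expressed relative to wild-type AHR1β. AHR input was checked by western blot. Three replicates.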

[5] = tested on: mouse AHR S359A; conditions: S359A in mouse AHR vs wild type; cited from earlier work
[6] = tested on: AHR1α; conditions: AHR1α vs mouse AHR; cited from earlier work
[7] = target: mouse AHR^b-1 (Mus musculus, UniProt P30561); assay: Transactivation; assay type: cell-based
[8] = target: frog AHR1β S263P mutant (Xenopus laevis, UniProt Q4QY30, S263P); assay: Transactivation; assay type: cell-based
Method in brief: as §1

[9] = target: frog AHR1β S294Q mutant (Xenopus laevis, UniProt Q4QY30, S294Q); assay: Transactivation; assay type: cell-based
Method in brief: as §1

[10] = tested on: chimeric AHR (frog AHR1β with mouse LBD); assay: Velocity sedimentation analysis of [3H]TCDD binding; set-up: species or system Xenopus laevis / mouse; conditions: 2 nM [3H]TCDD, 18 hr at 4° C, sucrose gradients
Method in brief: as §3

[11] = tested on: AHR from the common tern; conditions: common tern AHR vs chicken AHR; cited from earlier work
[12] = target: T2, frog AHR1β N325S mutant (Xenopus laevis, UniProt Q4QY30, N325S); assay: Transactivation; assay type: cell-based
[13] = target: T1, frog AHR1β A354S/N325S mutant; assay: Transactivation; assay type: cell-based
[14] = target: frog AHR1β A354S mutant (Xenopus laevis, UniProt Q4QY30, A354S); assay: Transactivation; assay type: cell-based
Method in brief: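 COS-7 cells (DMEM, 10% FBS, 37°, 5% CO2) were seeded at 30,000/well. After 24 h, triplicate wells were co-transfected with 50 ng AHR plasmid, 50 ng X. laevis ARNT1, 20 ng pGudLuc6.1 (mouse CYP1A1 enhancer, four XREs) and 3 ng pRL-TK, totalling 300 ng. Five hours later, cells received 0.5% DMSO or graded FICZ. Firefly/Renilla luciferase was read at 3 h, vehicle-subtracted and normalized to maximum. EC50 came from nonlinear regression (bottom 0, top 1). n=3-4.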

[15] = target: frog AHR1β KHSR mutant (R345K, D346H, T347S, G348R) (Xenopus laevis, UniProt Q4QY30, D346H/G348R/R345K/T347S); assay: Transactivation; assay type: cell-based
[16] = target: frog AHR1β T256A/S263P mutant (Xenopus laevis, UniProt Q4QY30, S263P/T256A); assay: Transactivation; assay type: cell-based
Method in brief: as §1

[17] = tested on: AHR1β; conditions: AHR1β vs mouse AHR; cited from earlier work
[18] = tested on: frog AHR1β; assay: Velocity sedimentation analysis of [3H]TCDD binding; set-up: species or system Xenopus laevis; conditions: 2 nM [3H]TCDD, 18 hr at 4° C, sucrose gradients
Method in brief: as §3

[19] = target: frog AHR1β T256A mutant (Xenopus laevis, UniProt Q4QY30, T256A); assay: Transactivation; assay type: cell-based
Method in brief: as §1

[20] = target: T2, frog AHR1β N325S mutant; assay: Velocity sedimentation analysis of [3H]TCDD binding; conditions: 2 nM [3H]TCDD, 18 hr at 4° C, sucrose gradients
[21] = target: chimeric frog AHR1β containing the mouse LBD (Xenopus laevis, UniProt P30561+Q4QY30); assay: Transactivation; assay type: cell-based
Method in brief: as §2

In the case of `Clc1cc2c(cc1Cl)Oc1cc(Cl)c(Cl)cc1O2` [TCDD, 2,3,7,8-tetrachlorodibenzo-p-dioxin], the EC50 [1] is reported as 1 ± 0.4 nM, the “fold greater TCDD responsiveness relative to AHR1β” value ([1]; A370S vs wild type AHR1β) is reported as 18.6 fold and the EC50 [2] is reported as 13.5 ± 3.3 nM. The EC50 [3] was 18.6 ± 4.7 nM, the “TCDD binding (in words)” value [4] was “approaching that of the chimera” and the “reduction of TCDD binding” value [5] was 40%. The “fold lower TCDD affinity than mouse AHR” value [6] was “more than 25 fold”, the EC50 [7] was 0.5 ± 0.16 nM and the EC50 [8] was 23.7 ± 8.8 nM. For the same compound, the EC50 [9] was 25.9 ± 1.1 nM, the “TCDD binding (in words)” value [10] was “greatest TCDD binding” and the “fold lower TCDD affinity than AHR from chicken” value [11] was 7 fold. The EC50 [12] was 5.7 ± 1.6 nM, the “fold greater TCDD responsiveness (EC50 decline) relative to AHR1β” value ([12]; N325S vs wild type AHR1β) was 3 fold and 3.2 fold and the EC50 ([13]; EC50 for reporter gene induction, TCDD, (24 hr), COS-7 cells, A354S/N325S) was 0.8 nM and 0.82 nM. The “fold greater TCDD responsiveness relative to AHR1β” value ([13]; N325S/A354S vs wild type AHR1β) was about 23 fold, the EC50 [14] was 1.2 ± 0.4 nM and the EC50 [15] was 23 nM. For the same compound, the EC50 [16] was 20.6 ± 8 nM, the “fold lower TCDD affinity than mouse AHR” value [17] was “more than 25 fold” and the “TCDD binding (in words)” value [18] was “barely detectable”. The EC50 [19] was 23.1 nM and the “TCDD binding (in words)” value [20] was “greater TCDD binding than either A354S or A370S”.
In the case of `O=Cc1c2[nH]c3ccccc3c2cc2[nH]c3ccccc3c12` [FICZ, 6-formylindolo[3,2b]carbazole], the “fold more responsive to FICZ than AHR1β” value ([21]; chimera vs AHR1β, 3 hr) is reported as 2.7 fold, the EC50 ([21]; read-out: EC50 for reporter gene induction, FICZ, (3 hr), COS-7 cells, chimera) is reported as 0.03 ± 0.01 nM and the “fold increase in FICZ responsiveness” value ([1]; A370S vs AHR1β, 3 hr) is reported as “about 2 fold”. For the same compound, the EC50 ([1]; read-out: EC50 for reporter gene induction, FICZ, (3 hr), COS-7 cells, A370S) was 0.04 nM, the EC50 ([3]; read-out: EC50 for reporter gene induction, FICZ, (3 hr), COS-7 cells, AHR1β) was 0.08 nM and the “fold increase in FICZ responsiveness” value ([12]; N325S vs AHR1β, 3 hr) was “about 2 fold”. For the same compound, the EC50 ([12]; read-out: EC50 for reporter gene induction, FICZ, (3 hr), COS-7 cells, N325S) was 0.07 nM, the “FICZ responsiveness (in words)” value ([14]; A354S, 3 hr) was “restored responsiveness to a level comparable to the chimera” and the EC50 ([14]; read-out: EC50 for reporter gene induction, FICZ, (3 hr), COS-7 cells, A354S) was 0.04 nM.
